# Test results as given in ChEMBL document CHEMBL3425433, “Discovery of bicyclic pyrazoles as class III histone deacetylase SIRT1 and SIRT2 inhibitors” (Bioorg Med Chem Lett, 2015).
# Active and inactive are the calls of the source. The rule behind the calls is not given here.
# Columns and labels:
# [1] = molecular target: T1, NAD-dependent protein deacetylase sirtuin-1 (Homo sapiens, UniProt Q96EB6); assay: Inhibition of His-tagged human recombinant SIRT1 expressed in Escherichia coli using Cbz-Lys(Ac)-AMC as substrate by fluorescence assay
# T1 sequence (Q96EB6 whole entry): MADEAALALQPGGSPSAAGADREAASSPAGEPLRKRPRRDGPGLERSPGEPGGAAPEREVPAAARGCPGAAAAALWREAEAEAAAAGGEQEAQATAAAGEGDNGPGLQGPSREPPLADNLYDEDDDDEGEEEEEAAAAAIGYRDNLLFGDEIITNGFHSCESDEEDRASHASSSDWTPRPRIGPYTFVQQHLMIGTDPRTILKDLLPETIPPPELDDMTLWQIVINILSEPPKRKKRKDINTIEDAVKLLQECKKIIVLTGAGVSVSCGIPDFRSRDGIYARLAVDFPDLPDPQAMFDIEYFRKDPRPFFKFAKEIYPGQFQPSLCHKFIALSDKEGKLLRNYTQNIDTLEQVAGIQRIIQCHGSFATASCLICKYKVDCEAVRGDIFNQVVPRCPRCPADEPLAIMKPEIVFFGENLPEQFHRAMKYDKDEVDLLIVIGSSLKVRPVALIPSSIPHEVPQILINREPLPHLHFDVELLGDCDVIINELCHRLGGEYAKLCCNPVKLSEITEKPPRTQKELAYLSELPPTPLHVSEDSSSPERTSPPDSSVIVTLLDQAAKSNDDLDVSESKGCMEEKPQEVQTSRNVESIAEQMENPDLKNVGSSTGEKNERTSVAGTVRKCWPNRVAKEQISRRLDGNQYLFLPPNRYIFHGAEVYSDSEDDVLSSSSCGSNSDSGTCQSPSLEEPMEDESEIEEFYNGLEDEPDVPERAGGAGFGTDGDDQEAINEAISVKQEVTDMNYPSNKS
# [2] = molecular target: T2, NAD-dependent protein deacetylase sirtuin-1 (Homo sapiens) (UniProt Q96EB6); assay: Inhibition of SIRT1-mediated endogenous p53 deacetylase activity in human Namalwa cells assessed as concentration required to […] to twice the basal level after 3 hrs by ELISA; type: cell-based
# T2 sequence (whole entry): T1 sequence (Q96EB6 whole entry)
# Method in brief: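 Namalwa cells, 50,000/well, were exposed 3 h at 37 °C, 5% CO2, to 0.005–50 µM final (0.95% DMSO). Lysates were ELISA-captured on anti-p53 (DO-1), probed overnight with anti-acetyl-Lys382-p53, then HRP conjugate and Amplex Red (15 min; ex 550/em 610 nm). IC2xB is the concentration doubling basal (lowest) fluorescence. Means of three experiments.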
# [3] = molecular target: T3, Histone deacetylase 7 (Homo sapiens) (UniProt Q8WUI4); assay: Inhibition of HDAC7 (unknown origin) at 20 uM
# T3 sequence (whole entry): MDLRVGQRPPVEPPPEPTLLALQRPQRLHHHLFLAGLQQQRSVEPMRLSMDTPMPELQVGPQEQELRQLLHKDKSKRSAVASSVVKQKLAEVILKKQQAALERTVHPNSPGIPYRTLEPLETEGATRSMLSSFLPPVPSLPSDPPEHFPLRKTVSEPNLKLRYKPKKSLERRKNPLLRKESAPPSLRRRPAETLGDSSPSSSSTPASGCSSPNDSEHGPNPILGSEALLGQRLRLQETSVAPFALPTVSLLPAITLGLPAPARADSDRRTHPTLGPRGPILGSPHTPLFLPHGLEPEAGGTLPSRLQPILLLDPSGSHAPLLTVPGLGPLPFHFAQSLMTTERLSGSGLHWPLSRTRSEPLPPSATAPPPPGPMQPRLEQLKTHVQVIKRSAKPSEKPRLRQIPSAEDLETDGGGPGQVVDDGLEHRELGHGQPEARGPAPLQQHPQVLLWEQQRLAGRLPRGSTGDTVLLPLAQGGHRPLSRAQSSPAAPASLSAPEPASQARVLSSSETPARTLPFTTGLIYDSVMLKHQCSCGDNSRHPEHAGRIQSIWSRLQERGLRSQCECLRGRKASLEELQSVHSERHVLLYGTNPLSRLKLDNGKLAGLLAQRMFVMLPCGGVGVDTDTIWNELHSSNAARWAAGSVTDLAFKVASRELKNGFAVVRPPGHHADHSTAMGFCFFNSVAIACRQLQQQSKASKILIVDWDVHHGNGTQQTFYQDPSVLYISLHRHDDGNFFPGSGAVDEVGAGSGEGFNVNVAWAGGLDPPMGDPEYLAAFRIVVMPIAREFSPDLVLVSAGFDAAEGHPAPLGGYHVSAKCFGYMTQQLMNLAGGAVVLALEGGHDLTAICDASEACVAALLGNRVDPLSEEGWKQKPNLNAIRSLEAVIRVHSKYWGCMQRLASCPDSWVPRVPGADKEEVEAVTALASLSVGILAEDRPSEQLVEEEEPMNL
# [4] = molecular target: T4, NAD-dependent protein deacetylase sirtuin-2 (Homo sapiens, UniProt Q8IXJ6); assay: Inhibition of His-tagged human recombinant SIRT2 expressed in Escherichia coli using Cbz-Lys(Ac)-AMC as substrate by fluorescence assay
# T4 sequence (Q8IXJ6 whole entry): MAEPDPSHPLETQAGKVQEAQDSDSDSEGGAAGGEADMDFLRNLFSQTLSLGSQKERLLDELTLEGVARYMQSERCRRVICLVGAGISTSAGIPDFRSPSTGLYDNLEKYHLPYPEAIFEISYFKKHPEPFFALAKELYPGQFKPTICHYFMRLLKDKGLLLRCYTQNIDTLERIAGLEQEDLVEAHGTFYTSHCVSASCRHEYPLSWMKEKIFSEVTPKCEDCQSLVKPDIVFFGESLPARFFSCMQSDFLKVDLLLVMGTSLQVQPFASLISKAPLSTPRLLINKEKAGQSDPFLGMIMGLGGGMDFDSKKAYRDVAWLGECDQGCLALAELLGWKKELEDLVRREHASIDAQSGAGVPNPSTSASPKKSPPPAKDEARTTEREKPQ
# [5] = molecular target: Histone deacetylase 5 (Homo sapiens) (UniProt Q9UQL6); assay: Inhibition of HDAC5 (unknown origin) at 20 uM
# [6] = molecular target: T3, Histone deacetylase 7 (Homo sapiens); assay: Inhibition of HDAC7 (unknown origin)
# [7] = Oral bioavailability in rat; type: ADME, organism-based; settings: in vivo
# Plasma = assay: Metabolic stability in mouse plasma; type: ADME, cell-free
# [8] = Clearance in rat; type: ADME, organism-based; settings: in vivo
# [9] = molecular target: T5, Histone deacetylase 8 (Homo sapiens) (UniProt Q9BY41); assay: Inhibition of HDAC8 (unknown origin)
# T5 sequence (whole entry): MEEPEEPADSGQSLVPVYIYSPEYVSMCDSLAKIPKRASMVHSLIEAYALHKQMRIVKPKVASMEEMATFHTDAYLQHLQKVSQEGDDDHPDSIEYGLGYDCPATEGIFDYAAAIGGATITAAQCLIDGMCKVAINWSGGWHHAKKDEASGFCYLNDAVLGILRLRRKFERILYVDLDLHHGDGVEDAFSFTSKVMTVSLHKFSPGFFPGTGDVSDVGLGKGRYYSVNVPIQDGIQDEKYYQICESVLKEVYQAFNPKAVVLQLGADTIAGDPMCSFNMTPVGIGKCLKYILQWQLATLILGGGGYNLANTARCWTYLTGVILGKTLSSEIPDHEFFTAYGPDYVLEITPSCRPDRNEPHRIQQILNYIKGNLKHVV
# [10] = Half life in rat; type: ADME, organism-based; settings: in vivo
# Sequence of Histone deacetylase 5 (Homo sapiens) (Q9UQL6 whole entry): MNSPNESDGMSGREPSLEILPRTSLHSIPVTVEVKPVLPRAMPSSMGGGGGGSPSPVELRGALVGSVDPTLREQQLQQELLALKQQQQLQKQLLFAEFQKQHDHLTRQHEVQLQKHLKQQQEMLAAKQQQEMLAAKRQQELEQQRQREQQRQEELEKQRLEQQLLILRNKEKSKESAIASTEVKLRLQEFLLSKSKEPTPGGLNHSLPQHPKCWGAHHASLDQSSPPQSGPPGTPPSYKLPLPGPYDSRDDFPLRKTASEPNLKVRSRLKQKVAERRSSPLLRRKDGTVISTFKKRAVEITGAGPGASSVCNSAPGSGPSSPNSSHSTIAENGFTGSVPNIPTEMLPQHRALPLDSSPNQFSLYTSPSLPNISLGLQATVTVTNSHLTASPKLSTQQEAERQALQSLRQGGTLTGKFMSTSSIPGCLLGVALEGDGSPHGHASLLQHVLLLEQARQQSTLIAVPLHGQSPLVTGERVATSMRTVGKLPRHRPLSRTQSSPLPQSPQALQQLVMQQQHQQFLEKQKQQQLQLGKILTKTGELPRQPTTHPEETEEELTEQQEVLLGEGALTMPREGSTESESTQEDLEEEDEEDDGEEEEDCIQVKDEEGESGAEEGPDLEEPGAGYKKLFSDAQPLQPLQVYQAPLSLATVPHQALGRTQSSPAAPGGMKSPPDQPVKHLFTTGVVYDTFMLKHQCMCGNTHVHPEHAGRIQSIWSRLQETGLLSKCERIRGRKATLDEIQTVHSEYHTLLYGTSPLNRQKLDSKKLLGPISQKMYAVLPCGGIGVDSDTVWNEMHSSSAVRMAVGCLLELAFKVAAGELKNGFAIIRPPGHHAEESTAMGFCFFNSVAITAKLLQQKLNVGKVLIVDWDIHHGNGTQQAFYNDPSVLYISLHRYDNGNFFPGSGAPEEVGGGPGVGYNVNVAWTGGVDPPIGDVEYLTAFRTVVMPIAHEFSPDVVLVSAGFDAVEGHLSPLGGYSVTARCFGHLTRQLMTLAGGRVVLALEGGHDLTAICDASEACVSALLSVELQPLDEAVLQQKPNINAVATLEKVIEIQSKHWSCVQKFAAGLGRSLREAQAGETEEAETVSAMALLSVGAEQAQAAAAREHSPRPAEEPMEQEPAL
IC50 [1] [nM],INH [2] [µM],inhibition [3],IC50 [4] [nM],inhibition [5],inhibition [6],bioavailability [7] [%],Stability (Plasma),clearance [8] [mL/min/kg],inhibition [9],half-life [10] [h],SMILES
1200,1.2,inactive,14800,inactive,,,,,,,NC(=O)C1CCCc2c(-c3ccc(Cl)c(Cl)c3)n[nH]c21 (racemic)
800,1.2,,1700,,inactive,23,Stable,5,inactive,5.1,CC1(C)Cc2c(-c3ccc(Cl)cc3)n[nH]c2C(C(N)=O)C1 (racemic)
